High-throughput results from PubChem BioAssay.
ARNT-TACC3 inh: disruptors of ARNT/TACC3 protein interaction, primary screen, biochemical, AlphaScreen, single concentration; AlphaScreen His-ARNT PAS-B/GST-TACC3 binding, luminescence; TACC3 fragment carries E629A point mutation; inhibition, % at 9.99 µM; 390,000 tested, 0.66% active;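 active = mean inhibition of replicates at least 50% and at least half of replicates each reaching 50%; inconclusive = half or more replicates reach 50% but mean below 50%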
FN deposit inh: inhibitors of fibronectin matrix deposition, primary screen, AH1F cells, Alexa488-fibronectin fluorescence, plate reader. AH1F fibroblasts, overnight. 350,000 tested, 0.086% active. AID 743247, 2014. inhibition, % at 12.6 µM;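 active = mean inhibition across replicates of 30% or more, regardless of how many single replicates reach that level; inconclusive = mean under 30% yet at least half of replicates reach 30%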
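Material – AH1F fibroblast monolayer, labelled fibronectin deposition · Reagent – labelled fibronectin 24 nM · Timing – 1 h adhesion, overnight exposure · Measured by – fluorescence at 485 nm excitation, 525 nm emission · Read-out – inhibition of fibronectin deposition signal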
Xi reactivation: activators of inactive X chromosome reactivation, primary screen, imaging, XiGFP fibroblasts, GFP high-content imaging, set 2 | XiGFP mouse fibroblasts, % GFP-positive cells imaging, 3 d; cells co-treated with 5-aza-dC sensitizer; scaled so ellipticine positive control = 100% | activation, % at 7.58 µM | 360,000 tested, 0.055% active | AID 743238, 2013;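 active = mean normalized replicate activation at least 10% and every replicate at or above 10%; inconclusive = only one of the two criteria met; inactive = mean below 10% and not all replicates reach 10%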
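assay system = SV40-immortalized XiGFP fibroblast cells, line 68-5-11 | buffer or medium = DMEM plus 5-aza-dC sensitizer | doses = single-point pinned compound dosing | times = 3-day compound exposure, then 15 min fixation at room temperature | benchmarks = positive control ellipticine, 6 µM final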
FGF22 binding: binders of human FGF22 protein, primary screen, FGF22 synaptogenesis inhibitor project, biophysical, thermal shift, single point. Fibroblast growth factor 22 (Homo sapiens), Q9HCT0. recombinant FGF22 thermal shift, SYPRO orange fluorescence; percent of sucrose octasulfate shift, DMSO zero. activity (Tm shift, normalised), % at 9.99 µM. 340,000 tested, 1.5% active. AID 651658, 2012;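 active = mean Tm shift, scaled 0 neutral to 100 positive control, at about 1.3% or above, every replicate too, limit read from the data; inconclusive = no clear call, values can overlap the other calls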
Target sequence (Q9HCT0 whole entry, looked up): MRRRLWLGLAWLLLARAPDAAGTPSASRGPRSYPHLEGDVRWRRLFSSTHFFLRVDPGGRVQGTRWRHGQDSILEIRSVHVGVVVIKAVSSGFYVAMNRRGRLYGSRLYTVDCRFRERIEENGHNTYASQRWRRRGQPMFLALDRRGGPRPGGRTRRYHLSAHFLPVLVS
SIRT5 block: SIRT5 desuccinylase inhibitors, primary screen, biochemical, fluorescence imaging, single point, set 5 | Purified SirT5, succinyl-peptide AMC, trypsin-coupled fluorescence | 330,000 tested, 1.1% active | AID 652115, 2013 | inhibition, % at 15 µM; in the data active = inhibition above about 15%; inconclusive = no clear call, values can overlap the other calls
Target sequence (Q9NXA8 whole entry, looked up): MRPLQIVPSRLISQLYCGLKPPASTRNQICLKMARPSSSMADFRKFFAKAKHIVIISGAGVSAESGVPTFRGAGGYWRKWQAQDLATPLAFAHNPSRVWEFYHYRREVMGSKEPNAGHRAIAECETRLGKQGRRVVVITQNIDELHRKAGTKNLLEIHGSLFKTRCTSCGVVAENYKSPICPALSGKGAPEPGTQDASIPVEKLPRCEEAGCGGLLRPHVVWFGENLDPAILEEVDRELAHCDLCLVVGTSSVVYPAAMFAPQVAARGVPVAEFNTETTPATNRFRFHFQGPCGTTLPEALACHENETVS
DENV2 CPE: inhibitors of DENV2 cytopathic effect, primary screen, cell-based, plate reader, single concentration; AID 651640, 2012; CPE inhibition, % at 9.99 µM; 350,000 tested, 1.7% active; DENV2-infected cells, cytopathic effect rescue; in the data active = CPE inhibition above about 20%, passing the limit was not always enough; inconclusive = no clear call, values can overlap the other calls; tested in BHK-21 cells
ARNT Alpha ctr-1: AlphaScreen signal interference compounds, dose response, artefact control for ARNT-TACC3 interaction inhibitor project, biochemical, luminescence, cherry-pick. shares compounds with ARNT-TACC3 inh. His-ARNT PASB-GST AlphaScreen artifact counter-screen. AC50, µM (highest dose often 68 µM). 1,200 tested, 50% active;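 active = every separate test run was called active for a drop in luminescence, with AC50 within twice the top valid dose, actives reach about 71 µM in these data; inconclusive = the separate test runs disagree in their calls; inactive = all runs inactive, including signal change in the wrong direction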
ARNT Alpha ctr-2: AlphaScreen signal interference by compounds, dose response, artefact control for ARNT/TACC3 disruptor project, biochemical, dual-tagged ARNT, dry powder | shares compounds with ARNT-TACC3 inh | AID 720564, 2013 | AC50, µM | Dual-tagged His-ARNT PASB-GST AlphaScreen artifact counter-screen | 45 tested, 70% active;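 active = luminescence drop, with half-maximal potency fitted within twice the sample's top valid dose, cut at about 70 µM in these data; inactive = the rest, including signal moving the wrong way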
Each line names hits and unclear results; the compound was inactive in the other large screens (follow-up assays come after a bar, where shown). Rows were chosen to be rich in hits. Some 3.8% of all compounds tested hit in one or more screens of this group.

Cc1onc(-c2c(Cl)cccc2Cl)c1C(=O)Nc1ccc(N2CCOCC2)cc1	ARNT-TACC3 inh active | ARNT Alpha ctr-1 inactive
O=[N+]([O-])c1ccc(F)cc1OCc1nc(-c2cccs2)no1	none
C[C@@H]1CCCCO[C@H](CN(C)Cc2ccc(C(F)(F)F)cc2)[C@@H](C)CN([C@H](C)CO)C(=O)c2cc(NS(=O)(=O)c3ccc(F)cc3)ccc2O1	none
O=S(=O)(N[C@H]1CC[C@@H](CCn2cc(-c3ccccn3)nn2)O[C@H]1CO)c1cccc(Cl)c1	ARNT-TACC3 inh 70, DENV2 CPE inconclusive | ARNT Alpha ctr-1 32µM
Cc1[nH]n(-c2ccccc2)c(=O)c1/C=N/NC(=O)c1cccc(F)c1	ARNT-TACC3 inh 58 | ARNT Alpha ctr-1 43µM
CC(C)C#Cc1cnc2c(c1)C(=O)N([C@@H](C)CO)C[C@@H](C)[C@@H](CN(C)C(=O)Nc1ccccc1)O2	none
Oc1cc(NCc2ccc(F)cc2)cc2cccnc12	ARNT-TACC3 inh 60 | ARNT Alpha ctr-1 30µM
Cc1ccc(S(=O)(=O)Nc2ccc3c(c2)C(=O)N([C@@H](C)CO)C[C@@H](C)[C@@H](CN(C)S(C)(=O)=O)O3)cc1	none
O=C(NC1CCCCC1)N[C@@H]1CC[C@H](CCNS(=O)(=O)c2ccc(Cl)cc2)O[C@H]1CO	none
CO[C@H]1CN(C)C(=O)c2cc(NC(=O)Nc3ccccc3)ccc2OC[C@@H](C)N(C(=O)CN(C)C)C[C@H]1C	none
CCCNC(=O)Nc1ccc2c(c1)C(=O)N(C)C[C@@H](OC)[C@@H](C)CN[C@H](C)CO2	none
COC(=O)c1ccccc1-c1ccc(C(c2c(C)[nH][nH]c2=O)c2c(C)[nH][nH]c2=O)o1	ARNT-TACC3 inh 60 (no result: FN deposit inh) | ARNT Alpha ctr-1 inactive
Cc1ccc(-c2ccc3c(c2)O[C@@H](CN(C)Cc2cncnc2)[C@H](C)CN([C@@H](C)CO)S3(=O)=O)cc1	DENV2 CPE inconclusive (no result: FN deposit inh)
CCOC(=O)C1=C(C)N=c2s/c(=C\c3ccc(OCC(=O)O)cc3)c(=O)n2C1c1ccc(Cl)cc1 (configuration not stated)	none
c1ccc(-c2nnc(SCc3nc4ccccc4[nH]3)n2Cc2ccco2)nc1	ARNT-TACC3 inh 61 (no result: Xi reactivation, FGF22 binding, SIRT5 block, DENV2 CPE) | ARNT Alpha ctr-1 inactive
CN(C)CCCNc1cc(O)c2ncccc2c1	ARNT-TACC3 inh 64, DENV2 CPE 57 | ARNT Alpha ctr-1 6.2µM
CC(C)(C)c1ccc(OCCNC(=O)c2ncn[nH]2)cc1	ARNT-TACC3 inh 77 (no result: Xi reactivation, FGF22 binding, SIRT5 block, DENV2 CPE) | ARNT Alpha ctr-1 inactive
O=C(N/N=C/c1sc2ccccc2c1O)c1cccc2ccccc12	ARNT-TACC3 inh 55 (no result: FN deposit inh, FGF22 binding, SIRT5 block, DENV2 CPE) | ARNT Alpha ctr-1 69µM
COc1ccccc1C1Nc2ccccc2NC2=C1C(=O)CC(C)(C)C2 (configuration not stated)	none
COc1cccc(/C=N/Nc2nc3ccccc3[nH]2)c1O	ARNT-TACC3 inh 58 | ARNT Alpha ctr-1 inactive
COc1ccc2c3c([nH]c2c1)[C@@H](CO)N(C)CC31CN(C(=O)c2ccccn2)C1	none (no result: ARNT-TACC3 inh, FN deposit inh, FGF22 binding, SIRT5 block)
Cc1nnc(N/N=C/c2ccc(-c3ccc(Br)cc3)o2)n1N	ARNT-TACC3 inh 51 | ARNT Alpha ctr-1 inactive
CC(=O)NC(C)c1cc(Cl)c2cccnc2c1O (configuration not stated)	ARNT-TACC3 inh 52, FGF22 binding 45 (no result: DENV2 CPE) | ARNT Alpha ctr-1 36µM
Cc1noc(C)c1NC(=O)N(C)C[C@H]1Oc2ccc(NC(=O)Cc3ccccc3)cc2C(=O)N([C@@H](C)CO)C[C@@H]1C	none (no result: FN deposit inh)
COc1cc(CN2CC3(CCN(C)CC3)c3c([nH]c4cc(OC)ccc34)[C@@H]2CO)cc(OC)c1	none (no result: ARNT-TACC3 inh, FN deposit inh, FGF22 binding, SIRT5 block, DENV2 CPE)
C[C@]12CC[C@H](O)CC1=CCC1C2CC[C@@]2(C)C1CC[C@@H]2NC(=O)[C@@H](N)Cc1cnc[nH]1 (some centres not stated)	ARNT-TACC3 inh 62 (no result: FN deposit inh) | ARNT Alpha ctr-1 inactive
O=C(N/N=C/c1c(Cl)cccc1Cl)c1cccc(F)c1	none (no result: FN deposit inh, Xi reactivation)
C/C=C/c1ccc2c(c1)O[C@@H](CN(C)C)[C@H](C)CN([C@@H](C)CO)S2(=O)=O	none
CC(C)COCc1ccc(O)c2ncccc12	ARNT-TACC3 inh 67 | ARNT Alpha ctr-1 18µM
O=C(c1ccc(F)cc1)N1CCCCN2[C@@H](CO)[C@H](c3ccc(C#CC4(O)CCCC4)cc3)[C@@H]2C1	none (no result: FN deposit inh)
O=S(=O)(N[C@@H]1CC[C@@H](CCn2cc(-c3ccccn3)nn2)O[C@H]1CO)c1cccc(Cl)c1	ARNT-TACC3 inh 66, DENV2 CPE 37 | ARNT Alpha ctr-1 41µM
OC[C@@H]1[C@H](c2ccc(-c3ccc(F)cc3)cc2)[C@H]2CN(Cc3ccncc3)CCCCN12	none (no result: FN deposit inh)
COC(=O)c1c(N)n(-c2ccc(NC(C)=O)cc2)c2nc3ccccc3nc12	ARNT-TACC3 inh 14 (no result: FN deposit inh, Xi reactivation, FGF22 binding, SIRT5 block, DENV2 CPE) | ARNT Alpha ctr-1 inactive
O=S(=O)(N[C@@H]1CC[C@H](CCn2cc(-c3ccccn3)nn2)O[C@@H]1CO)c1cccc(Cl)c1	ARNT-TACC3 inh 66 | ARNT Alpha ctr-1 31µM
CCC(=O)NC(C)c1cc(Cl)c2cccnc2c1O (configuration not stated)	ARNT-TACC3 inh 61 (no result: SIRT5 block) | ARNT Alpha ctr-1 43µM
CCOC(=O)N1CCC(NC2CCCCCCC2)CC1	none (no result: FN deposit inh, Xi reactivation, FGF22 binding, SIRT5 block, DENV2 CPE)
O=C(CNCc1ccccn1)N1CCc2ccccc2C1	ARNT-TACC3 inh 77 | ARNT Alpha ctr-1 17µM
COc1ccc2cc1Oc1ccc(cc1)C[C@H]1c3cc(c(OC)cc3CCN1C)Oc1c(OC)c(OC)cc3c1[C@@H](C2)N(C)CC3	ARNT-TACC3 inh 30 (no result: SIRT5 block) | ARNT Alpha ctr-1 inactive
Cc1noc(C)c1NC(=O)N(C)C[C@H]1Oc2c(NC(=O)NC3CCCCC3)cccc2C(=O)N([C@@H](C)CO)C[C@@H]1C	none (no result: FN deposit inh)
CO[C@H]1CN(C)C(=O)c2cc(NC(=O)c3cc(C)on3)ccc2OC[C@@H](C)N(C(=O)C2CC2)C[C@@H]1C	none
COc1ccc(/C=N/Nc2nc(=O)[nH]nc2C)cc1[N+](=O)[O-]	none (no result: ARNT-TACC3 inh, FGF22 binding, SIRT5 block, DENV2 CPE)
FC(F)(F)c1cc(-c2nn[nH]n2)cc(C(F)(F)F)c1	none (no result: ARNT-TACC3 inh, FN deposit inh, Xi reactivation, FGF22 binding, SIRT5 block, DENV2 CPE) | ARNT Alpha ctr-2 inactive
